Screening results deposited in PubChem by several laboratories.
ALR H2O2 inh: inhibitors of human ALR sulfhydryl oxidase, primary screen, biochemical, H2O2 detection, HRP-luminol luminescence, single point; purified ALR, DTT oxidation; inhibition, % (concentration not given with the values); 290,000 tested, 3.8% active; AID 485317, 2010;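 active = mean replicate inhibition above about 79%, with every replicate also reaching it, limit read from the data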
NLRP3 yeast inh: NALP3 inflammasome inhibitors in reconstituted yeast, primary screen, luminescence, uHTS | inhibition, % at 10 µM | 330,000 tested, 0.39% active | Yeast reconstituted NLRP3/ASC/caspase-1, beta-gal luminescence, 24 h;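 active = inhibition of 50% or more; inactive = inhibition below 50%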;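 note: plate controls were induced DMSO wells for no effect and uninduced yeast grown without galactose for full effect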
DSG3 Ab inh: inhibitors of pemphigus antibody binding to DSG3, primary screen, biochemical, bead-based, flow cytometry, scFv-GFP; AID 588358, 2011; DSG3-coupled beads, scFv-anti-DSG3-GFP binding; hits give low values; 310,000 tested, 0.48% active; Desmoglein-3 (Homo sapiens), P32926; binding (percent of control), % at 10 µM;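 active = binding more than 3 SD below its plate's average and above zero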;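 note: hits lower antibody fragment binding to DSG3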
Target sequence (P32926 whole entry, looked up, the tested form may be a part): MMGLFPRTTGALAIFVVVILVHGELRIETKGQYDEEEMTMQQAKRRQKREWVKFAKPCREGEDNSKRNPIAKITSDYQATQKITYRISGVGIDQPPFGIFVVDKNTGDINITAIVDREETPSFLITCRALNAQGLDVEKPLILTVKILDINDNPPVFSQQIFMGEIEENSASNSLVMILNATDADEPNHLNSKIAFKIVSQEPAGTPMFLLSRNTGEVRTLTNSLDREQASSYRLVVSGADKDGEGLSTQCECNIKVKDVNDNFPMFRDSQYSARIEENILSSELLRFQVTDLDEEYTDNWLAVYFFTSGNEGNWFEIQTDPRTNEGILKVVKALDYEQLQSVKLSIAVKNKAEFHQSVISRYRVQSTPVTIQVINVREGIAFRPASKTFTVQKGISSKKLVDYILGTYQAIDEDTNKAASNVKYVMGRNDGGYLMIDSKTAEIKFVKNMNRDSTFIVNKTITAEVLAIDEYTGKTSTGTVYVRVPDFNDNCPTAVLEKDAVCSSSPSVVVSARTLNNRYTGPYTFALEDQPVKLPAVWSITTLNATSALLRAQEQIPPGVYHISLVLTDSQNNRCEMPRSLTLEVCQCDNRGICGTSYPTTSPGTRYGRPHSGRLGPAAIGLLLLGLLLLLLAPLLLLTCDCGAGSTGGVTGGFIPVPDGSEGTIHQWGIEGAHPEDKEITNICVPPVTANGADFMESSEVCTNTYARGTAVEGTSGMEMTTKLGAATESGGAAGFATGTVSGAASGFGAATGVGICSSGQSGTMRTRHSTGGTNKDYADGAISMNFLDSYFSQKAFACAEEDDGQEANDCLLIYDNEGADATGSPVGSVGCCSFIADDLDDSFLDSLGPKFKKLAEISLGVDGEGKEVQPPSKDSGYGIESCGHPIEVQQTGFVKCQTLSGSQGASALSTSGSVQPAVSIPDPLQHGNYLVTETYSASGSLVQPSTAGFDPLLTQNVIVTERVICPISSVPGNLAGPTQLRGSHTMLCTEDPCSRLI
Arr AP2 block: inhibitors of beta-arrestin/AP2 binding, primary screen, biochemical, GPCR trafficking, flow cytometry; FITC-arrestin peptide / GST-AP2 beads; AP2 beta2 appendage carries R879A mutation; inhibition, % at 10 µM; 340,000 tested, 0.31% active;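 active = inhibition above a set limit, near 3 SD of compounds lacking own fluorescence, cut at about 54% in these data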;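 note: plate controls were DMSO wells for no effect and 5 µM unlabelled arrestin peptide for full effect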
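Assay system: GST-AP2 R879A bound to glutathione beads, E. coli-expressed; Medium: PBS with 0.05% Tween 20 and 0.1% BSA; Also added: fluorescein-tagged arrestin peptide at 50 nM final; Timing: 12 min plus 1 h, RT; Measured by: flow cytometry, FL1 (488/535 nm); Evaluation: percent drop in bead-associated FITC signal.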
PolyA inhibitor: polyadenylation inhibitors in yeast reporter cells, primary screen, luminescence, S. cerevisiae; S. cerevisiae SKY197-pL101 polyadenylation reporter, beta-gal luminescence; efflux-impaired pdr1/pdr3 knockout yeast; score 100 = 6 SD above DMSO; activity score, % at 12 µM; 300,000 tested, 0.02% active;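 active = lowest replicate activity score at least 50, where 100 means six control SD above control mean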;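 note: yeast exposed to compound for 9 h at 30 °C; higher score means more reporter readthrough which indicates perturbed polyadenylation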
NALP1 inh: NALP1 inflammasome inhibitors in reconstituted yeast, colorimetric, S. cerevisiae, triplicate retest; inhibition, % at 10 µM; S. cerevisiae NALP1/ASC/caspase-1 growth, X-gal OD620, 72 h; 280,000 tested, 0.61% active; in the data active = inhibition mostly above about 24%, no sharp cut-off; inactive = mostly below about 32%
The depositor's hits bear a star; ? = inconclusive; nt = no result given. In the library only some 4.6% were active in any assay of this set; here they are far more common.

SMILES	ALR H2O2 inh	NLRP3 yeast inh	DSG3 Ab inh	Arr AP2 block	PolyA inhibitor	NALP1 inh
CC(C)Oc1ccc(C2CC(=O)N(c3ccc(N(C)C)cc3)C2=O)cc1 (stereo not given)	-7.6	16.4	77.3*	1.3	3.8	0.1
COc1cccc(NC(=O)CSc2ncc(S(=O)(=O)c3ccccc3)c(=O)[nH]2)c1	?	15.7	86.4	-5.8	1.5	-13.9
Cc1ccc(OCCN2CCN(c3nc(NCc4ccco4)c4ccccc4n3)CC2)cc1	-34.8	30.8	92.7	28.7	3.2	73.0*
COc1ccc(-n2c(-c3cnccn3)n[nH]c2=S)cc1	90.3*	6.7	100.5	-0.6	9.5	1.0
CN(c1ccc(F)cc1)S(=O)(=O)c1ccc(Cl)c(C(=O)NC2(C)CCS(=O)(=O)C2)c1 (stereo not given)	nt	4.4	93.1	-2.4	nt	nt
COc1ccc(CCN(Cc2cccs2)S(=O)(=O)c2ccc(C(=O)O)cc2)cc1OC	93.8*	13.3	97.4	-0.6	-8.5	0.8
O=C(Nc1cccc(N=Cc2cc(Cl)cc(Br)c2O)c1)c1ccco1	-7.6	4.1	112.2	9.8	-22.8	12.0
O=C(O)c1ccc(-c2nc(-c3ccccc3)c(-c3ccccc3)[nH]2)cc1	98.1*	-16.1	101.0	-7.7	0.0	26.4
COc1cc(/C=C2\SC(=S)N(C(C(=O)O)c3ccccc3)C2=O)ccc1O (stereo not given)	nt	17.1	95.6	-1.7	0.6	5.5
O=S(=O)(CCc1nc2ccccc2s1)c1ccc2ccccc2c1	-2.3	29.1	100.2	-0.8	15.3	33.6
Cc1ccc(NC(=O)CCN2C(=O)OC(C)(C)C2(C)O)cc1 (stereo not given)	-2.1	4.8	112.6	-5.4	8.7	-2.8
COCCn1c(SC(C(=O)Nc2cc(C)ccc2OC)c2ccccc2)nnc1-c1ccc(Cl)cc1 (stereo not given)	98.9*	14.7	92.2	25.4	-2.9	20.9
O=C(CNC1CCCCCC1)Nc1ccc(N2CCCC2)cc1	94.2*	7.9	nt	nt	6.6	-0.8
CC1CCN(C(=O)Cn2c3ccccc3c3nc4n(c(=O)c32)CCS4)CC1	nt	5.7	nt	-11.4	17.9	9.1
COCCN=c1scc(-c2cccs2)n1/N=C/c1ccc(O)c(O)c1O	99.0*	26.5	74.1	11.0	-5.6	16.8
COC(=O)c1c(NC(=O)C(=O)N2CCOCC2)sc2c1CCCC2	-5.3	13.1	103.2	-14.2	-11.9	11.2
O=C(NCc1ccccc1)/C(=C\c1ccc(O)cc1)NC(=O)c1ccco1	97.5*	8.5	103.2	-6.4	23.2	0.5
O=C(OC1CCCCC1=O)c1cc(Cl)ccc1[N+](=O)[O-] (stereo not given)	90.7*	12.4	82.9	-8.3	5.5	10.0
O=C(Nc1ccc(S(=O)(=O)Nc2ncccn2)cc1)c1ccc2ncsc2c1	99.0*	9.6	111.2	-13.9	-5.6	8.7
C[C@H]1CN([C@@H](C)CO)C(=O)c2cc(Br)cnc2O[C@H]1CN(C)C(=O)c1ccc2c(c1)OCO2	nt	nt	113.4	nt	nt	nt
CCCCn1c(SCC(=O)NC(C)CC)nc2ccc(N3CCOCC3)cc2c1=O (stereo not given)	-36.9	9.4	104.0	21.9	-0.1	20.0
O=C(CCCCCNc1nc(=S)[nH]c2ccccc12)NCCc1ccc(Cl)cc1	1.1	2.5	111.2	-9.2	16.7	3.2
Cc1cc(Nc2ccccc2)nc(N2CCN(C(=O)c3ccc4c(c3)OCO4)CC2)n1	6.0	1.9	96.0	-4.5	-8.9	nt
Nc1ccc(S(=O)(=O)NNC(=O)C(=O)NNc2ccccn2)cc1	98.7*	0.1	98.7	6.0	17.7	nt
Cc1[nH]n(-c2ccccc2)c(=O)c1/C=N/NC(=O)c1ccc(O)cc1O	nt	12.5	102.1	-10.5	-16.2	-6.2
SMILES	ALR H2O2 inh	NLRP3 yeast inh	DSG3 Ab inh	Arr AP2 block	PolyA inhibitor	NALP1 inh
Cc1ccc(Nc2nc(/N=C/N(C)C)n[nH]2)cc1C	97.6*	3.1	99.6	-8.2	3.1	9.0
O=C(NC1CCOCC1)C1CCC(=O)N(CCc2cccc(F)c2)C1 (stereo not given)	-5.1	-5.1	101.1	22.2	8.2	6.4
O=C(O)c1cc(S(=O)(=O)Nc2cccc(S(=O)(=O)N3CCCC3)c2)ccc1Cl	nt	24.0	90.6	11.8	nt	nt
CC(C)(C)C(=O)N1CCC2CC1c1cc(Cl)ccc12 (stereo not given)	nt	nt	94.3	12.0	nt	nt
O=C(NCCN1CCN(c2ccccc2)CC1)Nc1ccccc1Br	?	26.7	89.7	-17.1	-6.1	18.6
COc1ccc(S(=O)(=O)n2nc(OC(=O)c3ccco3)cc2N)cc1	97.2*	1.7	nt	-5.6	5.9	6.0
O=S(=O)(NCC(c1ccco1)N1CCc2ccccc21)c1ccccc1 (stereo not given)	97.4*	-31.7	98.8	2.6	-7.6	nt
COc1cc(CNc2ccccc2SC)ccc1O	52.0	0.1	98.5	33.1	-2.2	18.0
CCCCN(C)CCCNC(=O)CN1N=C(c2ccc(Cl)cc2)CCC1=O	-4.6	-0.2	75.2*	11.3	-0.4	25.8
O=C(Nc1nc2ccc(F)cc2s1)C1CCCO1 (stereo not given)	98.7*	20.1	101.2	28.8	-9.0	4.0
CCc1cc(C(=O)NC2CCCc3c2cnn3-c2ccc(F)cc2F)no1 (stereo not given)	nt	nt	95.7	nt	nt	nt
CCOC(=O)c1c(C)n(C(=O)c2ccco2)c(=O)n1C(=O)c1ccco1	96.8*	-3.9	90.6	2.2	-5.1	9.3
Cc1cccc(N/N=C/c2ccncc2)c1	98.7*	-5.7	105.0	3.2	12.6	16.8
COc1ccc(/C=C/C(=O)NC(=S)NNC(=O)Cc2cccs2)cc1	-15.3	12.6	105.6	-133.0	-5.9	-8.6
Cc1ccc(-c2nc(SCC(=O)NCCN3C(=O)CSC3=O)[nH]c2-c2ccc(C)cc2)cc1	88.2*	-2.7	nt	nt	-4.9	15.2
Cc1ccc(NC(=O)c2ncn(CCCN(C)CCc3ccccn3)n2)cc1C	nt	nt	101.6	-3.9	nt	nt
O=C(OCCc1cc2ccccc2c(=O)o1)c1ccc2c(c1)OCO2	12.8	22.6	99.6	2.9	nt	nt
CSc1ccc(C2C(C(=O)c3ccco3)=C(O)C(=O)N2c2nnc(SC)s2)cc1 (stereo not given)	98.1*	-0.8	127.7	10.2	4.1	10.6
COc1cccc(CN2CCNC(=O)C2CC(=O)NCC(C)(C)N2CCOCC2)c1OC (stereo not given)	-0.8	12.1	103.3	19.8	8.7	8.5
CCN(CC)c1ccc([C@H]2[C@@H]3CCCC[C@]3(O)CCN2CC(=O)NCc2ccco2)cc1	99.0*	20.6	102.0	8.2	-6.4	nt
COc1ccc(-c2n[nH]c(=S)n2N)c(OC)c1	17.2	14.5	101.9	17.4	15.8	-21.2
